# Screening data deposited in PubChem BioAssay by several laboratories.
# NR3A LBD binder = NR3A (human) ligand-binding domain modulation | actives 2.5% (n = 340,000) | AID 1259313 | NR3A LBD differential scanning fluorimetry, Tm shift; 0% = protein alone, 100% = glycine-bound protein | Tm shift relative to glycine control, % at 25 µM;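 active means melting temperature shift of at least 10% of the positive control shift, at one fixed dose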
# Cardio protect = myocardial damage modulation in H9c2 cells; H9c2 cardiomyocytes, H2O2 injury protection, ATPLite, 2 h; protection from H2O2 cell death, % at 20 µM; actives 0.63% (n = 360,000); AID 588492;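 active means compounds giving at least 50% protection of heart cells from peroxide-induced death in the single-dose screen, raw or plate-pattern-corrected value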;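 further: 0% = DMSO wells with peroxide and 100% = DMSO wells without peroxide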
# SENP1 FRET inh = inhibitors of human SENP1 SUMO protease catalytic domain; inhibition, % at 10 µM; actives 0.21% (n = 360,000); recombinant SENP1 catalytic domain, CyPet-SUMO1-YPet FRET cleavage; Q9P0U3;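 active means inhibition at least 30% at 10 µM, raw YFP signal under a set limit, fluorescence ratio 0.5 to 1.5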;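 further: 0% = enzyme with DMSO and 100% = no enzyme wells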
# Target sequence (Q9P0U3 419-644 limits assumed): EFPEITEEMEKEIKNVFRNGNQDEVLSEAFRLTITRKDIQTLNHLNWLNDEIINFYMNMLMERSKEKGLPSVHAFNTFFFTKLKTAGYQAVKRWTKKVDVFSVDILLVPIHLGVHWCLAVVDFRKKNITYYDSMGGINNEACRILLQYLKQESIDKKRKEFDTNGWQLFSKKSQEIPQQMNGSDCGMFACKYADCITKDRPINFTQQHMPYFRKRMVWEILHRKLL
#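 Assay system – human recombinant His6-tagged SENP1 catalytic domain enzyme · Input – SENP1 enzyme, 20 pM final · Buffer or medium – Tris pH 8 buffer plus EDTA, NaCl, BME, BSA, NP40, catalase · Schedule – 50 min reaction at room temperature · Technique – FRET read of cyan and yellow fluorescence · Control set – no-enzyme wells low, DMSO-plus-enzyme wells high control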
# FAS TE block = inhibitors of human fatty acid synthase thioesterase domain; P49327; recombinant FAS-TE, OMFH fluorogenic substrate, fluorescence endpoint; inhibition, % at 15 µM; actives 0.67% (n = 360,000); AID 602261;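 active means compounds whose normalised, plate-corrected inhibition of enzyme fluorescence in the single-dose primary screen is 50% or more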;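 further: 0% = DMSO with enzyme and 100% = substrate without enzyme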
# Arr AP2 block = inhibitors of human beta-arrestin and AP2 interaction; FITC-arrestin peptide / GST-AP2 beads, flow cytometry; AP2 beta2 appendage carries R879A mutation; inhibition, % at 10 µM; actives 0.31% (n = 340,000); AID 504490;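 active means inhibition above a set limit, near 3 SD of compounds lacking own fluorescence, cut at about 54% in these data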;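 further: plate controls were DMSO wells for no effect and 5 µM unlabelled arrestin peptide for full effect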
#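 System: GST-AP2 R879A bound to glutathione beads, E. coli-expressed. Also added: 50 nM FITC-arrestin peptide. Schedule: compound with beads 12 min RT, then probe 1 h RT. Signal: bead flow cytometry, FITC channel. Read-out basis: percent response.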
# hiPSC survival = enhancers of human iPSC single-cell survival | hiPSC single-cell survival, ATPlite luminescence; 100% = ROCK inhibitor wells, 0% = DMSO | survival enhancement, % at 20 µM | actives 0.044% (n = 360,000); in the data active means survival enhancement above about 18%;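 further: cells exposed to compounds for 16 hours before the ATP read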
# * = called active by the depositor; . = no result given. This is a sample that favours compounds with a hit; in the whole collection about 4% have one here.
SMILES,NR3A LBD binder,Cardio protect,SENP1 FRET inh,FAS TE block,Arr AP2 block,hiPSC survival
COc1ccc(CN2CCC2(C)C(=O)NCc2ccc3c(c2)OCO3)c2ccccc12 (stereo not drawn),.,-2,-1,21,.,1
CSc1nc2ccc(Nc3nc(N4CCOCC4)nc(N4CCOCC4)n3)cc2s1,-5,70*,-1,50,-13,-1
COc1ccc(C(C(=O)NC(C)(C)C)n2c(-c3ccc(-c4ccccc4)cc3)nc3ccccc32)cc1 (stereo not drawn),.,.,1,.,.,.
CCOC(=O)C1=C(CC)Nc2ccccc2N=C1NC(=O)Nc1ccc(Cl)c(Cl)c1,28*,-18,0,48,-4,-2
Cc1ccc(OCC(=O)N(Cc2ccc(N(C)C)cc2)C2CCS(=O)(=O)C2)cc1 (stereo not drawn),17*,15,-3,-2,-2,1
CC(=O)c1ccc(OC2(C)CCN(Cc3cc4ccccc4[nH]3)C2)cc1 (stereo not drawn),.,-3,-2,-10,.,-1
COc1ccc(NC(=O)C2CC(=O)N(CCc3ccc(Cl)cc3)C2)cc1 (stereo not drawn),12*,-1,0,1,11,1
Cn1c2ccccc2c2cc(/C=N/NC(=O)c3ccc(N)cc3)ccc21,17*,25,1,-2,0,0
COc1cc(NC(=S)NCc2ccco2)cc(OC)c1OC,19*,7,-3,-6,-7,-1
CCOc1ccc(N2C(=O)Nc3ccc(Br)cc3C2(O)C(=O)NCCN(C)C)cc1 (stereo not drawn),1,3,-4,-4,4,-1
C=CCN(C(=O)Nc1ccc(Cl)cc1)C1CC(=O)N(c2ccc(OC)cc2)C1=O (stereo not drawn),1,3,0,7,-6,-1
Cc1nn(-c2ccccc2)c(/N=C/c2ccccc2O)c1-c1ccccc1,14*,-16,-1,15,-15,-2
Nc1ccc(C23CC4CC(CC(CO)(C4)C2)C3)cc1,1,0,1,-5,-4,2
COc1ccc(-c2cc(C(=O)Nc3ccccc3O)c3ccccc3n2)cc1OC,-3,23,0,-7,35,0
O=C1CCCC[C@@H](CO)[C@H](O)C[C@H](c2ccccc2)O1,.,.,0,-6,.,-1
O=C(Nc1ccc(Oc2ncnc3cc(Cl)ccc23)nc1)c1cccs1,11*,-17,6,2,10,0
CC(C)(C)c1ccc(C(=O)OC/C(O)=C(\C#N)c2nc3ccccc3s2)cc1,17*,-15,-9,5,-2,4
CCCOc1cccc(-c2nn(-c3ccccc3)cc2/C=C(\C#N)C(=O)NCCCn2ccnc2)c1,11*,16,-44,-18,3,-1
COC(=O)c1cc2c(C)c(C)c3ccccn3c-2c1C(=O)OC,0,62*,9,-10,10,-2
Cc1ccc(COc2ccccc2-c2cc(C(=O)N/N=C/c3cccnc3)[nH]n2)cc1,5,50*,0,8,-1,-1
Cc1noc(C)c1S(=O)(=O)NC(=O)C1(C)CCN1C(=O)Cc1ccc(-c2ccccc2)cc1 (stereo not drawn),.,-2,3,-10,.,1
COc1ccccc1NS(=O)(=O)c1cc(N)ccc1N1CCCCC1,33*,-3,2,15,8,-1
COc1ccc(OC(C)C(=O)Nc2ccc([N+](=O)[O-])cc2)cc1 (stereo not drawn),-3,1,2,29,12,-1
Cc1ccc(NC(=O)c2nc[nH]c2C(=O)N(C)CCO)cc1,.,-18,3,-10,.,0
Cc1ccc(OCC(=O)N/N=C/c2cccc3cccnc23)cc1,-1,56*,0,4,19,0
SMILES,NR3A LBD binder,Cardio protect,SENP1 FRET inh,FAS TE block,Arr AP2 block,hiPSC survival
Cc1ccccc1C(=O)N1CCC1(C)C(=O)NC(C)C (stereo not drawn),.,1,1,-7,.,1
O=C(c1cc(COc2ccc(F)cc2Cl)on1)N1CCCCCC1,15*,1,3,14,29,0
CCc1ccc(O)c(-c2cc(C(=O)Nc3cccnc3)[nH]n2)c1,20*,4,3,-2,14,0
CC(C)=CCc1c(O)cc2c(c1O)C(=O)CC(c1ccccc1)O2 (stereo not drawn),-8,-9,2,-3,-5,-2
Cc1cccc(NC(=O)c2nc[nH]c2C(=O)NCCCNC(=O)c2[nH]cnc2C(=O)Nc2cccc(C)c2)c1,12*,62*,0,1,-3,0
c1ccn2cc(CSc3nnc4ccccn34)nc2c1,3,2,-1,-8,-6,-1
CN1OC[C@@H]2CN(C(=O)Nc3ccccc3)[C@H](c3ccc(N4CCCCC4)cc3)C[C@@H]21,.,4,3,-15,.,0
CN(Cc1ccc(Cl)cc1)C(=O)c1[nH]c(C(F)(F)F)nc1-c1ccccc1,.,-3,1,-2,.,2
Nc1nc(-c2ccccc2)cn1N,11*,9,-14,0,7,1
CC(=O)Nc1ccc(SC[C@H](CC(C)C)N2CCN(CC(C)C)CCC2=O)cc1,13*,-6,-3,-10,5,-2
COc1cc(NC(=O)c2cc(OC)c(OC)c(OC)c2)ccc1NC(=O)c1cccs1,2,32,1,8,-3,0
Cc1cc(C(C#N)c2ccccc2F)n2ncnc2n1 (stereo not drawn),15*,1,1,5,6,0
COC(=O)C[C@@H]1C[C@@H]2c3cc(NS(=O)(=O)c4ccc(F)cc4)ccc3O[C@@H]2[C@@H](CO)O1,.,-2,-1,-4,.,4
COc1ccc(C(NC(=O)C2CCN(C/C=C/c3ccc(OC(C)=O)c(OC)c3)CC2)c2ccccn2)cc1 (stereo not drawn),.,2,-5,-10,.,-2
C(=C\c1nccc2c1[nH]c1ccccc12)/c1ccccc1,16*,3,-132,18,8,0
COc1cc(NCCCNC(C)C)c2nccc(C)c2c1,-1,-2,-17,-2,-6,-2
O=C(O)c1ccccc1C(=O)Nc1n[nH]c(=S)s1,14*,15,0,-7,28,0
COC(=O)c1ccccc1C(=O)c1cccc2ccccc12,-2,-6,1,26,-12,0
CCN1c2ccccc2N(C)C1(C)c1ccccc1 (stereo not drawn),-7,-27,-27,5,75*,-4
COc1cc(/C=N/n2c(-c3ccccc3)n[nH]c2=S)cc(OC)c1OC,2,-3,3,-1,-11,0
